Reference: PubChem BioAssay AID488910 (Broad Institute, 2010)
About 25 (0.1%) of roughly 20,000 compounds were called active.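 How the source made its calls: active means mean replicate protection from cytokine-induced ATP loss at least 50% and at least 75% of replicates each reaching 50%; inconclusive means meets only one of the two criteria, mean or replicate share; inactive means fails both the mean and replicate share criteria.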 The list comes from a sample in which actives are over-represented; it also holds similar structures and randomly drawn compounds.

Experiment: protection of INS-1E cells from cytokine death, primary screen, ATP luminescence, single point (AID 488910)
Conditions: INS-1E cytokine-induced death, 48 h, at 10 µM, stronger effect = higher value, normalised: neutral wells 0, positive control 100
In short: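 Assay system – rat INS-1E insulinoma cell line · Quantity – 8000 cells per well · Buffer or medium – RPMI without phenol red, 5% FBS · Schedule – 48 h co-treatment, 10 min post-lysis read · Technique – luminescent ATP assay (CellTiter-Glo)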

SMILES	protection from cytokine-induced ATP loss
C[C@@H]1CN([C@@H](C)CO)C(=O)c2cc(NS(=O)(=O)c3cccs3)ccc2O[C@@H]1CN(C)S(=O)(=O)c1ccc(F)cc1	-0.641% (inactive)
C[C@@H]1CN([C@@H](C)CO)C(=O)c2cc(NC(=O)CCN3CCOCC3)ccc2O[C@H]1CN(C)C(=O)NC1CCCCC1	5.18% (inactive)
C[C@@H]1CN([C@H](C)CO)C(=O)c2cccc(NS(=O)(=O)c3ccccc3)c2O[C@@H]1CN(C)Cc1ccc(C(=O)O)cc1	2.31% (inactive)
Cc1ccc(S(=O)(=O)Nc2ccc3c(c2)CC(=O)N([C@@H](C)CO)C[C@H](C)[C@H](CN(C)Cc2ccccc2)O3)cc1	12.2% (inactive)
COc1ccc(NC(=O)N(C)C[C@H]2Oc3ccc(NC(=O)Nc4ccc5c(c4)OCO5)cc3C(=O)N([C@H](C)CO)C[C@H]2C)cc1	3.2% (inactive)
C[C@@H]1CN([C@@H](C)CO)C(=O)c2cc(NS(C)(=O)=O)ccc2O[C@@H]1CN(C)C(=O)Nc1ccccc1	-5.38% (inactive)
COc1ccc(NC(=O)Nc2ccc3c(c2)C(=O)N([C@H](C)CO)C[C@H](C)[C@H](CN(C)C(=O)Nc2c(C)noc2C)OCCCC[C@@H](C)O3)cc1	12% (inactive)
C[C@H](CO)N1C[C@H](C)[C@H](CN(C)S(C)(=O)=O)Oc2c(NC(=O)c3ccc(-c4nccs4)cc3)cccc2C1=O	-1.51% (inactive)
Cc1ccc(S(=O)(=O)N(C)C[C@@H]2Oc3c(NC(=O)Nc4ccc(F)cc4)cccc3C(=O)N([C@H](C)CO)C[C@H]2C)cc1	40.9% (inactive)
CC(C)NC(=O)Nc1ccc2c(c1)C(=O)N([C@@H](C)CO)C[C@@H](C)[C@H](CN(C)Cc1ccc(Cl)c(Cl)c1)O2	-9.43% (inactive)
Cc1noc(C)c1NC(=O)Nc1cccc2c1O[C@H](CN(C)C(=O)Nc1ccccc1)[C@@H](C)CN([C@H](C)CO)C2=O	6.69% (inactive)
C[C@@H]1CN([C@@H](C)CO)C(=O)Cc2cc(NS(=O)(=O)c3ccc(F)cc3)ccc2O[C@@H]1CN(C)S(=O)(=O)c1cccs1	4.79% (inactive)
CNC[C@H]1Oc2ccc(NS(=O)(=O)c3cn(C)cn3)cc2C(=O)N([C@@H](C)CO)C[C@@H]1C	-1.06% (inactive)
C[C@H]1CN([C@@H](C)CO)C(=O)Cc2cc(NC(=O)Cn3cnnn3)ccc2O[C@@H]1CN(C)Cc1ccc(-c2ccccc2)cc1	5.19% (inactive)
COC(=O)CCCCCCC(=O)N/N=C/c1c(Cl)cc(OC)c(OC)c1Cl	2.23% (inactive)
C[C@@H]1CN([C@H](C)CO)C(=O)c2cccc(NC(=O)Nc3ccc4c(c3)OCO4)c2O[C@@H]1CN(C)Cc1ccccc1	-9.92% (inactive)
CN(C)CCCOc1ccc(/C=N/NC(=O)c2cccc(C(=O)NO)c2)cc1	-4.67% (inactive)
C[C@@H]1CN([C@@H](C)CO)C(=O)c2cc(NS(=O)(=O)c3ccc(F)cc3)ccc2O[C@@H]1CN(C)C(=O)NC1CCCCC1	-2.78% (inactive)
C[C@@H]1CN([C@H](C)CO)C(=O)c2cccc(NC(=O)Nc3ccccc3)c2O[C@H]1CN(C)Cc1ccccc1	3.52% (inactive)
COc1ccc(NC(=O)N(C)C[C@H]2Oc3ccc(NC(=O)Cc4cn(C)c5ccccc45)cc3CC(=O)N([C@@H](C)CO)C[C@H]2C)cc1	13.3% (inactive)

SMILES	protection from cytokine-induced ATP loss
C[C@@H]1CN([C@H](C)CO)C(=O)Cc2cc(NC(=O)CCCCCC(=O)Nc3ccccc3N)ccc2O[C@H]1CN(C)S(=O)(=O)c1ccc(F)cc1	9.28% (inactive)
CC(C)NC(=O)Nc1ccc2c(c1)C(=O)N([C@H](C)CO)C[C@H](C)[C@@H](CN(C)S(C)(=O)=O)OCCCC[C@@H](C)O2	1.03% (inactive)
C[C@@H]1CN([C@H](C)CO)C(=O)Cc2cc(NS(=O)(=O)c3cccs3)ccc2O[C@@H]1CN(C)Cc1ccc(C(=O)O)cc1	5.4% (inactive)
COc1ccc(NC(=O)N(C)C[C@H]2Oc3ccc(N(C)C)cc3C(=O)N([C@@H](C)CO)C[C@H]2C)cc1	3.7% (inactive)
C[C@@H]1CN([C@H](C)CO)C(=O)c2cc(NC(=O)CCCCCC(=O)Nc3ccccc3N)ccc2O[C@@H]1CN(C)Cc1ccncc1	6.45% (inactive)
C[C@@H]1CN([C@@H](C)CO)C(=O)c2cccc(NS(=O)(=O)c3ccc(Cl)cc3)c2O[C@@H]1CN(C)C(=O)Nc1ccccc1	0.662% (inactive)
COc1ccc(CN(C)C[C@@H]2Oc3ccc(NS(=O)(=O)c4cn(C)cn4)cc3C(=O)N([C@@H](C)CO)C[C@@H]2C)cc1	7.8% (inactive)
Cc1ccc(S(=O)(=O)N(C)C[C@H]2Oc3ccc(NS(=O)(=O)c4ccccc4)cc3CC(=O)N([C@@H](C)CO)C[C@H]2C)cc1	-6.07% (inactive)
Cc1noc(C)c1NC(=O)Nc1ccc2c(c1)C(=O)N([C@H](C)CO)C[C@H](C)[C@H](CN(C)Cc1ccc(Oc3ccccc3)cc1)O2	-15.9% (inactive)
COc1ccc(NC(=O)Nc2cccc3c2O[C@H](CN(C)S(=O)(=O)c2ccc(F)cc2)[C@H](C)CN([C@H](C)CO)C3=O)cc1	-2.75% (inactive)
COc1ccc(S(=O)(=O)Nc2ccc3c(c2)CC(=O)N([C@@H](C)CO)C[C@@H](C)[C@@H](CN(C)C(=O)Nc2c(C)noc2C)O3)cc1	9.17% (inactive)
COc1ccc(NC(=O)N(C)C[C@H]2Oc3c(NC(=O)C4CC4)cccc3C(=O)N([C@@H](C)CO)C[C@@H]2C)cc1	-1.85% (inactive)
C[C@H]1CN([C@@H](C)CO)C(=O)c2cc(NC(=O)C3CCCCC3)ccc2O[C@H]1CN(C)S(=O)(=O)c1cn(C)cn1	2.64% (inactive)
Cc1noc(C)c1NC(=O)N(C)C[C@@H]1Oc2c(NC(=O)C3CCCCC3)cccc2C(=O)N([C@H](C)CO)C[C@@H]1C	10.1% (inactive)
C[C@@H]1CN([C@@H](C)CO)C(=O)c2cccc(NC(=O)Nc3cccc4ccccc34)c2O[C@@H]1CN(C)CC1CC1	2.15% (inactive)
C[C@@H]1CN([C@@H](C)CO)C(=O)Cc2cc(NS(=O)(=O)c3cccs3)ccc2O[C@@H]1CN(C)C(=O)Nc1ccc(C(F)(F)F)cc1	-9.39% (inactive)
C[C@@H]1CN([C@H](C)CO)C(=O)c2cc(NS(=O)(=O)c3cn(C)cn3)ccc2O[C@H]1CN(C)S(=O)(=O)c1ccc(Cl)cc1	0.346% (inactive)
Cc1noc(C)c1NC(=O)Nc1cccc2c1O[C@@H](CN(C)CC1CCCCC1)[C@H](C)CN([C@@H](C)CO)C2=O	-7.27% (inactive)
CC(C)NC(=O)N(C)C[C@@H]1Oc2c(cccc2N(C)C)C(=O)N([C@@H](C)CO)C[C@H]1C	10.2% (inactive)
C[C@@H]1CN([C@H](C)CO)C(=O)Cc2cc(NS(=O)(=O)c3cn(C)cn3)ccc2O[C@@H]1CN(C)C(=O)Nc1ccccc1	10.7% (inactive)

SMILES	protection from cytokine-induced ATP loss
Cc1noc(C)c1S(=O)(=O)N(C)C[C@H]1OCCCC[C@@H](C)Oc2ccc(NC(=O)C3CCCCC3)cc2C(=O)N([C@H](C)CO)C[C@@H]1C	8.15% (inactive)
C[C@@H]1CCCCO[C@@H](CN(C)CC2CC2)[C@@H](C)CN([C@H](C)CO)C(=O)c2cc(NC(=O)Nc3cccc4ccccc34)ccc2O1	-7.95% (inactive)
Cc1cccc(CN(C)C[C@H]2OCc3cn(nn3)CCCC(=O)N([C@@H](C)CO)C[C@H]2C)c1	-2.7% (inactive)
C[C@@H]1CN([C@H](C)CO)C(=O)c2cc(NS(C)(=O)=O)ccc2O[C@@H]1CN(C)S(C)(=O)=O	6.6% (inactive)
C[C@H](CO)N1C[C@H](C)[C@H](CN(C)Cc2ccccc2)Oc2ccc(NC(=O)Cc3ccccc3)cc2C1=O	0.0546% (inactive)
C[C@H](CO)N1C[C@H](C)[C@H](CN(C)Cc2ccncc2)Oc2ccc(NC(=O)C3CCCCC3)cc2CC1=O	-9.96% (inactive)
C[C@@H]1CN([C@H](C)CO)C(=O)c2cccc(NS(=O)(=O)c3ccc(F)cc3)c2O[C@@H]1CN(C)S(=O)(=O)c1ccc(Cl)cc1	0.697% (inactive)
C[C@H]1CN([C@@H](C)CO)C(=O)c2cccc(NC(=O)Nc3ccccc3)c2O[C@H]1CN(C)S(=O)(=O)c1ccc(Cl)cc1	-12.7% (inactive)
CC(C)NC(=O)Nc1ccc2c(c1)C(=O)N([C@@H](C)CO)C[C@H](C)[C@@H](CN(C)S(C)(=O)=O)O2	2.67% (inactive)
CC(C)NC(=O)N(C)C[C@H]1Oc2c(NC(=O)Nc3ccc(F)cc3)cccc2C(=O)N([C@@H](C)CO)C[C@@H]1C	12.3% (inactive)
C[C@@H]1CN([C@H](C)CO)C(=O)c2cccc(NS(=O)(=O)c3ccc(F)cc3)c2O[C@@H]1CN(C)C(=O)Nc1ccc(C(F)(F)F)cc1	-38% (inactive)
C[C@H]1CN([C@@H](C)CO)C(=O)c2cccc(NC(=O)C3CCCCC3)c2O[C@H]1CN(C)C(=O)NC1CCCCC1	6.52% (inactive)
C[C@H]1CN([C@@H](C)CO)C(=O)c2cc(NC(=O)Cn3cnnn3)ccc2O[C@@H]1CN(C)C(=O)Nc1ccccc1	2.24% (inactive)
COc1ccc(S(=O)(=O)Nc2ccc3c(c2)CC(=O)N([C@H](C)CO)C[C@@H](C)[C@@H](CN(C)C(=O)Nc2cccc4ccccc24)O3)cc1	0.838% (inactive)
Cc1ccc(S(=O)(=O)N(C)C[C@@H]2Oc3c(NS(C)(=O)=O)cccc3C(=O)N([C@@H](C)CO)C[C@H]2C)cc1	-1.18% (inactive)
C[C@H](CO)N1C[C@H](C)[C@H](CN(C)CC2CC2)Oc2ccc(NC(=O)CCN3CCOCC3)cc2C1=O	-6.34% (inactive)
C[C@H](CO)N1C[C@H](C)[C@@H](CN(C)C(=O)Nc2ccccc2)Oc2c(NC(=O)CCCCCC(=O)Nc3ccccc3N)cccc2C1=O	4.22% (inactive)
Cc1ccc(S(=O)(=O)N(C)C[C@@H]2Oc3ccc(NC(=O)Nc4ccc5c(c4)OCO5)cc3C(=O)N([C@@H](C)CO)C[C@@H]2C)cc1	20.1% (inactive)
